Results on 22 molecules are retold here after ChEMBL document CHEMBL1148649, “Effect of various pyrimidines possessing the 1-[(2-hydroxy-1-(hydroxymethyl)ethoxy)methyl] moiety, able to mimic natural 2'-deoxyribose, on wild-type and mutant hepatitis B virus replication” (J Med Chem, 2006).

Test [1] deals with Duck hepatitis B virus. Description: Antiviral activity against duck HBV in primary duck hepatocytes. Type of test: functional, organism-based. Conditions: Hepatocyte. The procedure, abridged:
(§1)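 Primary hepatocyte cultures from congenitally DHBV-infected ducks were exposed to compounds. Intracellular viral DNA was measured by dot blot hybridization. EC50 is the µM concentration that cuts viral DNA to 50% of untreated infected controls. The single-point value is % inhibition of viral DNA at 10 µg/mL against untreated infected controls.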

Test [2] relates to Hepatitis B virus. Description: Antiviral activity against wild type HBV in human hepatoma 2.2.15 cells. Type of test: functional, organism-based. Conditions: HepG2 2.2.15. The procedure, abridged:
(§2)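 HBV-transfected human 2.2.15 cells were treated with compounds. Intracellular HBV DNA was quantified by dot blot hybridization. EC50 is the µM concentration that reduces viral DNA to 50% of untreated infected controls. The fixed-dose value is % inhibition at 10 µg/mL against untreated infected controls. Lamivudine and abacavir served as references.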

The test system of test [3] is Duck hepatitis B virus. Kind of test: Antiviral activity against duck HBV in primary duck hepatocytes at 10 ug/mL. Type of test: functional. The settings on record: Hepatocyte. The procedure, abridged: as §1
For a further test, the system named is HepG2. Kind of test: Cytotoxicity against human HepG2 cell line. The class given is functional. The procedure, abridged:
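HepG2 cells were exposed to compounds for 3 days and viability was measured. CC50 is the concentration lowering viability by 50% versus untreated control. ">" means 50% was not reached at the highest concentration tested.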

In the next test the test system is Vero. Description: Cytotoxicity against Vero cell line. The class given is functional. The settings on record: Chlorocebus sabaeus. The procedure, abridged: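 Vero cell viability was measured by MTT after 3 days of compound exposure. CC50 is the concentration giving 50% loss of viability versus untreated control. ">" marks values where 50% was not reached at the highest concentration tested.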

Test [4] concerns Hepatitis B virus. Kind of test: Antiviral activity against wild type HBV in human hepatoma 2.2.15 cells at 10 ug/mL. The class given is functional. Conditions: HepG2 2.2.15. The procedure, abridged: as §2
Test [5] deals with Hepatitis B virus. Description: Antiviral activity against HBV L180M/M204V mutant transfected in D88 cell line at 10 ug/mL. The class given is functional. The procedure, abridged: (§3)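 Mutant-HBV-transfected HepG2 lines: B1 carries M204I, D88 carries L180M/M204V. Cells are exposed to compound at 10 µg/mL. Intracellular viral DNA is quantified by dot blot hybridization. Results are given as percent inhibition of viral DNA relative to untreated infected controls.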

Test [6] concerns Hepatitis B virus. Description: Antiviral activity against HBV M204I mutant transfected in B1 cell line at 10 ug/mL. The class given is functional. The procedure, abridged:
as §3

Test [7] deals with Hepatitis B virus. Kind of test: Antiviral activity against HBV M204I mutant transfected in B1 cell line. The class given is functional, organism-based. The procedure, abridged:
(§4)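 HepG2 human hepatoma cells stably transfected with mutant HBV genome: B1 line carries M204I, D88 line carries L180M/M204V. Culture, compound treatment and read-out are as for 2.2.15 cells. Intracellular viral DNA is measured by dot blot hybridization. EC50 is the concentration (µM) that reduces viral DNA to 50% of untreated infected controls.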

The test system of test [8] is Hepatitis B virus. Kind of test: Antiviral activity against HBV L180M/M204V mutant transfected in D88 cell line. The class given is functional, organism-based. The procedure, abridged: as §4
The subject of the next test is Hepatitis C virus. Kind of test: Antiviral activity against hepatitis C virus. The class given is functional, organism-based, Hepacivirus hominis.

A word on the EC50: it is the midpoint of the concentration-response curve. By inhibition is commonly meant the change of the read-out against control, counted positive when it falls. Read a high inhibition as strong suppression. In general, CC50 refers to the concentration that lowers cell viability or growth by half.

For `CCc1cn(COC(CO)CO)c(=O)[nH]c1=O`, the EC50 with Duck hepatitis B virus [1] and with Hepatitis B virus [2] was above 41 µM throughout. Also, the figures for the inhibition at 10 µg/mL with Duck hepatitis B virus [3] and with Hepatitis B virus [4] were 35% and 30%, respectively. Moreover, the 50% cytotoxic concentration (CC50) in the test with HepG2 and in the test with Vero was above 410 µM each time.
On to `O=c1cnn(COC(CO)CO)c(=O)[nH]1`, for which the concentration giving a half-maximal response (EC50) in the test on Duck hepatitis B virus [1] and with Hepatitis B virus [2] was above 46 µM in each case. Besides, the inhibition at 10 µg/mL in the test on Duck hepatitis B virus [3] worked out at 41%; with Hepatitis B virus [4], 32%. Besides, the CC50 in the test on HepG2 and with Vero was above 460 µM each time.
Consider `O=c1[nH]c(=O)n(COC(CO)CO)cc1CO`, for which the inhibition at 10 µg/mL in the test on Duck hepatitis B virus [3] and in the test on Hepatitis B virus [4] was 0% each time. In addition, the 50% cytotoxic concentration (CC50) with HepG2 and in the test with Vero was above 406 µM throughout.
As for `O=c1[nH]c(=O)n(COC(CO)CO)cc1CCO`, the 50% effective concentration (EC50) with Duck hepatitis B virus [1] and with Hepatitis B virus [2] was above 38.4 µM throughout. For the same molecule, the inhibition at 10 µg/mL was determined as 25% in the test with Duck hepatitis B virus [3] and 28% with Hepatitis B virus [4]. Further, the half-maximal cytotoxic concentration (CC50) in the test with HepG2 and in the test on Vero was above 384 µM each time.
Take `Cc1c(Br)c(=O)[nH]c(=O)n1COC(CO)CO`: the 50% effective concentration (EC50) is 16.2 µM in the test with Duck hepatitis B virus [1], 32.4 µM in the test with Hepatitis B virus [2], 32.4 µM in the test on Hepatitis B virus [7] and above 32.4 µM with Hepatitis B virus [8]. Besides, the inhibition at 10 µg/mL was determined as 30% with Hepatitis B virus [5], 51% in the test on Hepatitis B virus [6], 73% in the test with Duck hepatitis B virus [3] and 55% in the test with Hepatitis B virus [4]. Also, the 50% cytotoxic concentration (CC50) in the test on HepG2 and with Vero was above 324 µM each time.
On to `COc1nc(=O)n(COC(CO)CO)cc1Br`, for which the EC50 in the test with Duck hepatitis B virus [1] and in the test on Hepatitis B virus [2] was above 32.3 µM in each case. Besides, the inhibition at 10 µg/mL in the test with Duck hepatitis B virus [3] turned out to be 45%; in the test on Hepatitis B virus [4], 35%. Besides, the CC50 with HepG2 and in the test with Vero was above 323 µM in each case.
Consider `Cc1nn(COC(CO)CO)c(=O)[nH]c1=O`, for which the EC50 in the test on Duck hepatitis B virus [1] and with Hepatitis B virus [2] was above 43.2 µM each time. For the same molecule, the inhibition at 10 µg/mL in the test on Duck hepatitis B virus [3] came out at 45%; in the test on Hepatitis B virus [4], 37%. Further, the CC50 with HepG2 and in the test with Vero was above 432 µM each time.
For `Cc1cc(=O)[nH]c(=O)n1COC(CO)CO`, the EC50 in the test with Duck hepatitis B virus [1] was above 43.4 µM. The inhibition at 10 µg/mL was 27% with Duck hepatitis B virus [3] and 0% in the test with Hepatitis B virus [4]. The CC50 in the test with HepG2 and with Vero was above 434 µM throughout.
Regarding `Nc1nc(=O)n(COC(CO)CO)cc1F`, the EC50 is above 42.9 µM with Duck hepatitis B virus [1] and 132 µM with Hepatitis C virus. The inhibition at 10 µg/mL in the test with Duck hepatitis B virus [3] was found to be 20%; in the test with Hepatitis B virus [4], 0%. The CC50 with HepG2 and in the test with Vero was above 429 µM throughout.
In the case of `O=c1[nH]c(=O)n(COC(CO)CO)cc1F`, the EC50 in the test with Duck hepatitis B virus [1] and in the test with Hepatitis B virus [2] was above 42.7 µM in each case. The inhibition at 10 µg/mL in the test on Duck hepatitis B virus [3] was determined as 24%; in the test on Hepatitis B virus [4] it was 26%. In addition, the CC50 with HepG2 and in the test with Vero was above 427 µM in each case.
Regarding `Cc1cn(COC(CO)CO)c(=O)[nH]c1=O`, the EC50 with Duck hepatitis B virus [1] and in the test with Hepatitis B virus [2] was above 43.4 µM in each case. The figures for the inhibition at 10 µg/mL in the test with Duck hepatitis B virus [3] and in the test on Hepatitis B virus [4] were 45% and 37%, respectively. Besides, the cytotoxic concentration (CC50) in the test on HepG2 and in the test with Vero was above 434 µM each time.
`Nc1cn(COC(CO)CO)c(=O)[nH]c1=O`: the EC50 in the test on Duck hepatitis B virus [1] and in the test on Hepatitis B virus [2] was above 43.2 µM throughout. The inhibition at 10 µg/mL with Duck hepatitis B virus [3] was 37%; in the test on Hepatitis B virus [4] it was 30%. In addition, the cytotoxic concentration (CC50) in the test with HepG2 and in the test with Vero was above 432 µM in each case.
As to `O=c1[nH]c(=O)n(COC(CO)CO)cc1/C=C/Br`, the figures for the half-maximal effective concentration (EC50) in the test with Duck hepatitis B virus [1] and in the test with Hepatitis B virus [2] were 3 µM and 30 µM, respectively. The inhibition at 10 µg/mL in the test with Duck hepatitis B virus [3] worked out at 75%; with Hepatitis B virus [4], 53%. Also, the CC50 in the test on HepG2 and in the test on Vero was above 311 µM in each case.
Turning to `O=c1[nH]c(=O)n(COC(CO)CO)cc1Cl`, the EC50 in the test with Duck hepatitis B virus [1] is 4 µM; in the test with Hepatitis B virus [2] it was 20 µM; with Hepatitis B virus [7], 20 µM; with Hepatitis B virus [8], above 40 µM. Further, the inhibition at 10 µg/mL in the test on Hepatitis B virus [5] came out at 40%; with Hepatitis B virus [6], 56%; in the test with Duck hepatitis B virus [3], 69%; in the test on Hepatitis B virus [4] it was 60%. Further, the CC50 with HepG2 and in the test on Vero was above 400 µM each time.
With `Nc1ccn(COC(CO)CO)c(=O)n1`, the inhibition at 10 µg/mL in the test with Duck hepatitis B virus [3] and in the test on Hepatitis B virus [4] was 0% each time. In addition, the CC50 in the test on HepG2 and in the test on Vero was above 465 µM each time.
In the case of `O=c1[nH]c(=O)n(COC(CO)CO)cc1Br`, the EC50 in the test on Duck hepatitis B virus [1] and in the test with Hepatitis B virus [2] was above 33.8 µM throughout. Besides, the values for the inhibition at 10 µg/mL with Duck hepatitis B virus [3] and in the test with Hepatitis B virus [4] were 48% and 40%, respectively. The CC50 with HepG2 and with Vero was above 338 µM in each case.
In the test on Duck hepatitis B virus [1], `Cc1nn(COC(CO)CO)c(=S)[nH]c1=O` registered an EC50 above 40.4 µM. For the same molecule, the inhibition at 10 µg/mL in the test with Duck hepatitis B virus [3] amounted to 25%; in the test on Hepatitis B virus [4], 0%. For the same molecule, the half-maximal cytotoxic concentration (CC50) in the test on HepG2 and in the test with Vero was above 404 µM each time.
As for `O=c1[nH]c(=O)n(COC(CO)CO)cc1[N+](=O)[O-]`, the EC50 in the test on Duck hepatitis B virus [1] and in the test with Hepatitis B virus [2] was above 38.3 µM in each case. Further, the figures for the inhibition at 10 µg/mL in the test on Duck hepatitis B virus [3] and with Hepatitis B virus [4] were 45% and 40%, respectively. In addition, the CC50 in the test with HepG2 and in the test with Vero was above 383 µM throughout.
As for `O=c1ccn(COC(CO)CO)c(=O)[nH]1`, the inhibition at 10 µg/mL with Duck hepatitis B virus [3] and in the test on Hepatitis B virus [4] was 0% throughout. The CC50 with HepG2 and with Vero was above 462 µM throughout.
Consider `Nc1nc(NC2CC2)c2ncn([C@H]3C=C[C@@H](CO)C3)c2n1` [ABACAVIR], for which the inhibition at 10 µg/mL was 72% in the test on Hepatitis B virus [5] and 80% in the test on Hepatitis B virus [6].
On to `Cc1c(I)c(=O)[nH]c(=O)n1COC(CO)CO` [IODMETACYCLUR], for which the EC50 with Duck hepatitis B virus [1] and in the test with Hepatitis B virus [2] was above 28 µM throughout. In addition, the inhibition at 10 µg/mL in the test with Duck hepatitis B virus [3] was found to be 44%; in the test with Hepatitis B virus [4], 38%. For the same molecule, the CC50 in the test on HepG2 and with Vero was above 280 µM in each case.
Regarding `Nc1ccn([C@@H]2CS[C@H](CO)O2)c(=O)n1` [LAMIVUDINE], the inhibition at 10 µg/mL stood at 30% with Hepatitis B virus [5], 45% in the test with Hepatitis B virus [6], 96% with Duck hepatitis B virus [3] and 88% with Hepatitis B virus [4]. Also, in the test with Hepatitis B virus [7], the half-maximal effective concentration (EC50) was above 44 µM.
